Hits are enriched below; roughly 11% of the tested compounds scored in any of these assays.
Diaph inh CS: counter-screen for diaphorase-based assays: diaphorase inhibitors and chemical oxidizers | 0.69% of 190,000 active | diaphorase resazurin-to-resorufin fluorescence, NADH, 16 min; bacterial (C. kluyveri) enzyme, not human | inhibition, % at 20 µM;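 active = primary screen inhibition at 20 µM above a set limit, cut at about 50% in these data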
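Test system: bacterial diaphorase enzyme (C. kluyveri); Quantity: 0.14 U/mL diaphorase, enzyme working solution; Times: reaction incubation of 16 min at room temperature; Measured by: fluorescence of resorufin formed from resazurin, Ex 544/Em 590 nm; Benchmarks: positive control minus NADH, DMSO neutral control.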
G6PDH counter: L. mesenteroides G6PDH inhibition counter-screen; Purified L. mesenteroides G6PDH, diaphorase/resazurin coupled fluorescence, 45 min; inhibition, % at 5 µM; 0.12% of 200,000 active
Diaphorase act: activates diaphorase or chemically reduces, flagging diaphorase assay artifacts | Diaphorase/resazurin coupled assay, resorufin fluorescence, 16 min; active compounds read high; 1 = vehicle wells, 0 = NADH-free wells | activation factor at 20 µM | 0.005% of 190,000 active;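 active = diaphorase activity raised at least twofold by the compound at 20 µM; inactive = activation factor below 2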
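Material: bacterial diaphorase enzyme (C. kluyveri); amount: enzyme 0.07 U/mL final; reagent: NADH substrate 0.114 mM plus resazurin dye 0.1 mM, final; doses: single compound dose of 20 µM, 1% DMSO final; timing: 16 min enzyme reaction, ambient temperature; measured by: fluorescence of resorufin, 544 nm excitation, 590 nm emission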
L major viab: inhibitors of Leishmania major promastigote growth. Leishmania major promastigotes, resazurin fluorescence viability. inhibition, % at 10 µM. 9% of 200,000 active. AID 1063;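 also: promastigotes grown with compound for 44 hours at 28 °C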
WT yeast gro inh: growth inhibition of WT yeast, mitochondrial fusion screen | mitochondrial fusion phenotypic screen, WT strain | 2.1% of 190,000 active | inhibition, % at 10 µM; in the data active = inhibition above about 58%; tested in S. cerevisiae
Lmaj promast 1uM: inhibitors of Leishmania major promastigote growth, repeat at 1 uM | 13% of 1,100 active | inhibition, % at 1 µM | shares compounds with L major viab | L. major promastigote growth, resazurin fluorescence, 48 h;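 active = inhibition above about 50% in both repeat tests, limit read from the data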
Numbers stand for hits. Rule as the data show it, unless noted: active = inhibition above about 50%; inactive = the rest.

What do the screens show for `Cn1c(NC(=O)c2ccc(S(=O)(=O)N3CCOCC3)cc2)cc(=O)n(C)c1=O`?
Diaph inh CS: inactive; G6PDH counter: inactive; Diaphorase act: inactive; L major viab: inactive; WT yeast gro inh: inactive

Results for CCC(C)NC(=O)CNC(=S)N(Cc1ccccc1)Cc1cccnc1 (centres undefined) ?
Diaph inh CS: inactive; G6PDH counter: inactive; Diaphorase act: inactive; L major viab: 75; WT yeast gro inh: inactive; Lmaj promast 1uM: inactive

Results for C=CCSC(=C(C#N)C#N)c1cc2c([nH]1)CCCC2 ?
Diaph inh CS: inactive; G6PDH counter: inactive; Diaphorase act: inactive; L major viab: 100; WT yeast gro inh: inactive; Lmaj promast 1uM: inactive

How did CCOC(=O)Cn1c(-c2ccccn2)nc2ccccc21 do in these assays?
Diaph inh CS: inactive; G6PDH counter: inactive; Diaphorase act: inactive; L major viab: inactive; WT yeast gro inh: inactive

How did C=CCNC(=O)c1ccc(Sc2ccc(C)cc2)c([N+](=O)[O-])c1 do in these assays?
Diaph inh CS: inactive; G6PDH counter: inactive; Diaphorase act: inactive; L major viab: inactive; WT yeast gro inh: inactive

How did CCOC(=O)C1=Nc2ccccc2C1=[N+]=[N-] do in these assays?
Diaph inh CS: inactive; G6PDH counter: inactive; Diaphorase act: inactive; L major viab: 79; WT yeast gro inh: inactive; Lmaj promast 1uM: inactive

Results for CCOC(=O)c1nnn(-c2nonc2-n2cccc2)c1CCl ?
Diaph inh CS: inactive; G6PDH counter: inactive; Diaphorase act: inactive; L major viab: 100; WT yeast gro inh: inactive; Lmaj promast 1uM: 57

How did COc1cc(/C=N/NC(=O)c2cccnc2)ccc1OCC(=O)Nc1ccccc1Cl do in these assays?
Diaph inh CS: inactive; G6PDH counter: inactive; Diaphorase act: inactive; L major viab: inactive; WT yeast gro inh: inactive

What do the screens show for `CC(C)(C)c1ccc(-n2nc(C#N)c(Cl)cc2=O)cc1`?
Diaph inh CS: inactive; G6PDH counter: inactive; Diaphorase act: inactive; L major viab: 101; WT yeast gro inh: inactive; Lmaj promast 1uM: 92

How did Nc1nn(-c2ccccc2)c(N)c1N=Nc1ccc2c(c1)OCO2 do in these assays?
Diaph inh CS: inactive; G6PDH counter: inactive; Diaphorase act: inactive; L major viab: 87; WT yeast gro inh: inactive; Lmaj promast 1uM: 79

How did CC[C@H](C)C(=O)O[C@H]1CCC=C2C=C[C@H](C)[C@H](CC[C@@H]3C[C@@H](O)CC(=O)O3)[C@H]21 do in these assays?
Diaph inh CS: inactive; G6PDH counter: inactive; Diaphorase act: inactive; L major viab: 76; WT yeast gro inh: inactive; Lmaj promast 1uM: inactive

What do the screens show for `CC(C)C(=O)N1CCN(c2ccccc2NC(=S)NC(=O)c2cccs2)CC1`?
Diaph inh CS: inactive; G6PDH counter: inactive; Diaphorase act: inactive; L major viab: inactive; WT yeast gro inh: inactive

Results for COCCn1c(SCC(=O)N2CCCCC2)nc2ccccc2c1=O ?
Diaph inh CS: inactive; G6PDH counter: inactive; Diaphorase act: inactive; L major viab: inactive; WT yeast gro inh: inactive

What do the screens show for `CC1=CCC(/C=N\Nc2nnc3c(n2)[nH]c2ccccc23)CC1` (centres undefined)?
Diaph inh CS: inactive; G6PDH counter: inactive; Diaphorase act: inactive; L major viab: 52; WT yeast gro inh: inactive; Lmaj promast 1uM: inactive

Results for CN(C)CC/C=C1\c2cc(F)ccc2CSc2ccccc21 ?
Diaph inh CS: inactive; G6PDH counter: inactive; Diaphorase act: inactive; L major viab: 72; WT yeast gro inh: inactive; Lmaj promast 1uM: inactive

How did O=C(c1ccc(Cn2c(=O)[nH]c3ccccc3c2=O)cc1)N1CCN(c2ccccc2)CC1 do in these assays?
Diaph inh CS: inactive; G6PDH counter: inactive; Diaphorase act: inactive; L major viab: 94; WT yeast gro inh: inactive; Lmaj promast 1uM: inactive

What do the screens show for `Cc1nnc(-c2ccc(Cl)cc2)[nH]c1=O`?
Diaph inh CS: inactive; G6PDH counter: inactive; Diaphorase act: inactive; L major viab: inactive; WT yeast gro inh: inactive

What do the screens show for `Nc1c(C(O)(C(F)(F)F)C(F)(F)F)cc(C(O)(C(F)(F)F)C(F)(F)F)c2ccccc12`?
Diaph inh CS: inactive; G6PDH counter: inactive; Diaphorase act: inactive; L major viab: 100; WT yeast gro inh: inactive; Lmaj promast 1uM: inactive

Results for O=C(OCC(=O)N1CCN(C(=O)c2ccco2)CC1)c1cccc(S(=O)(=O)N2CCc3ccccc32)c1 ?
Diaph inh CS: inactive; G6PDH counter: inactive; Diaphorase act: inactive; L major viab: inactive; WT yeast gro inh: inactive

What do the screens show for `O=C(/C=C/c1cccc(Cl)c1)NCCN1CCOCC1`?
Diaph inh CS: inactive; G6PDH counter: inactive; Diaphorase act: inactive; L major viab: inactive; WT yeast gro inh: inactive

Results for CC(C)COC(=O)Cn1cnc2ccc(Br)cc2c1=O ?
Diaph inh CS: inactive; G6PDH counter: inactive; Diaphorase act: inactive; L major viab: inactive; WT yeast gro inh: inactive

What do the screens show for `Cc1[nH]c2ccccc2c1N=Nc1ccccc1C(=O)O`?
Diaph inh CS: inactive; G6PDH counter: inactive; Diaphorase act: inactive; L major viab: 68; WT yeast gro inh: inactive; Lmaj promast 1uM: inactive

Results for NS(=O)(=O)c1ccc(CCNC(=O)/C=C/c2ccc([N+](=O)[O-])cc2)cc1 ?
Diaph inh CS: inactive; G6PDH counter: inactive; Diaphorase act: inactive; L major viab: inactive; WT yeast gro inh: inactive

How did CCCOP(=O)(OCCC)c1c([N+](=O)[O-])cc(C(F)(F)F)cc1[N+](=O)[O-] do in these assays?
Diaph inh CS: inactive; G6PDH counter: inactive; Diaphorase act: inactive; L major viab: 54; WT yeast gro inh: inactive; Lmaj promast 1uM: inactive

What do the screens show for `CCCCNc1cc(NC(C)=O)cc2cc(OC)c(OC)cc12`?
Diaph inh CS: inactive; G6PDH counter: inactive; Diaphorase act: inactive; L major viab: 100; WT yeast gro inh: inactive; Lmaj promast 1uM: inactive

Results for O=C(O)/C=C/c1ccc([N+](=O)[O-])o1 ?
Diaph inh CS: inactive; G6PDH counter: inactive; Diaphorase act: inactive; L major viab: inactive; WT yeast gro inh: inactive

Results for CCCCCCCCCCC[C@@H](C[C@@H]1OC(=O)[C@H]1CCCCCC)OC(=O)[C@H](CC(C)C)NC=O ?
Diaph inh CS: inactive; G6PDH counter: inactive; Diaphorase act: inactive; WT yeast gro inh: inactive

How did Cc1ccc2nc3cc([N+](=O)[O-])cc([N+](=O)[O-])c3cc2c1 do in these assays?
Diaph inh CS: inactive; G6PDH counter: inactive; Diaphorase act: inactive; L major viab: 101; WT yeast gro inh: inactive; Lmaj promast 1uM: 100

What do the screens show for `Clc1nc2ccccc2cc1/C=N/Nc1nc2ccccc2[nH]1`?
Diaph inh CS: inactive; G6PDH counter: inactive; Diaphorase act: inactive; L major viab: inactive; WT yeast gro inh: inactive

What do the screens show for `CC(C)N1C(=O)CC2(CC[N+](C)(CCOC(=O)C(c3ccccc3)c3ccccc3)CC2)C1=O` (centres undefined)?
Diaph inh CS: inactive; G6PDH counter: inactive; Diaphorase act: inactive; L major viab: inactive; WT yeast gro inh: inactive

How did c1ccc(N2CCN(Cc3nnnn3C3CCCCC3)CC2)cc1 do in these assays?
Diaph inh CS: inactive; G6PDH counter: inactive; Diaphorase act: inactive; L major viab: inactive; WT yeast gro inh: inactive

Assay outcomes (PubChem)
